Data taken from the EternaBench riboswitch data.

Tested on: MS2 coat protein
Assay: apparent Kd, MS2 coat protein; higher = weaker binding; RNA-MaP array; FMN 200 µM where present
Outline: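 The apparent Kd is the median of filtered binding-curve fits, one per cluster, to green signal normalised to red-channel RNA signal and control-cluster median Fmax. The clusters were on Illumina sequencing chips, and stalled E. coli RNA polymerase had transcribed the designs on them. Titration used SNAP-549-labelled MS2 coat protein from 0.7 or 1.5 nM, doubling to 3 µM, without and then with constant ligand, in 100 mM Tris-HCl pH 7.5, 80 mM KCl, 4 mM MgCl2, BSA, DTT, yeast tRNA and Tween-20.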

[1] = designed as: ON switch for flavin mononucleotide, no ligand
[2] = ligand present: flavin mononucleotide, designed as: ON switch for flavin mononucleotide
[3] = designed as: OFF switch for flavin mononucleotide, no ligand
[4] = ligand present: flavin mononucleotide, designed as: OFF switch for flavin mononucleotide

Sequence | apparent Kd [1] [nM] | apparent Kd [2] [nM] | apparent Kd [3] [nM] | apparent Kd [4] [nM]
UUACGUCCCGUUUACAUGAGGAUCACCCAUGUCGAAAGAGCGGAGGAUAUGCUACCUAGUUGGUAGCAGAAGGUUGCAACGUCG | 17.7 | 28.3 |  | 
CAAAGCAGUAAGGAUAUAUGGUAGCCAGUUACCGUAGAAGGUAUAACAUGAGGAUCACCCAUGUCCAUAUGAUU |  |  | 56.8 | 57.7
CGAUAAAGGUGAGGAUAUGAGAAUAGAAAGAAAUCAGAAGGCACACAUGAGGAUCACCCAUGUGAGUUCUCGAGAUUACAUGGU |  |  | 15.5 | 17.9
CCUAAGGACACAGGAUAUAGCGUGGCGGCUGGACUCCAACGGCGAACGGCGCUAGAAGGGUGACCACAUGAGGAUCACCCAUGU | 495 | 206 |  | 
GACCGUCACAAUAACCGGUUGAACGAGGAUAUGAUCACUGGGCCUGCACAUGAGGAUCACCCAUGUCAGAAGGCGUUCAGUCCC |  |  | 5.53 | 16.4
UAUUAAUACGAAGGAUAUGGUUACAUGAGGAUCACCCAUGUAUGUAUUUUGAUCUAAUUAUUUAACCAGAAGGUCGAAUAUAAA |  |  | 35.5 | 78.5
UACUGGUGUGAGAAGGGACAUAUCUCCAUGAGGGCAGGGCGAUUAGAGAAGUCAGGAUAUCACAUGAGGAUCACCCAUGUGACA |  |  | 8.14 | 8.51
GGUGCACGCACAGGAUAUCCGGCGGAGCUCGUCGGAGAAGGGUGACAUGAGGAUCACCCAUGUACGUGCAACUCAGUUUGAGAG | 59.8 | 32.1 |  | 
GUUUCGGGAGGAUAUGCGUGGAUUGUUCUCGUAUGGUGUCUACAUGAGGAUCACCCAUGUAGAAGGUCUGGAGC |  |  | 18 | 38.6
GUUGUGUGAGGAUAUGCCUGGCCGUGUGGCCGGAUUGGGUGGCAGAAGGUACAUGAGGAUCACCCAUGUACGGG |  |  | 90.6 | 70
ACAUGAUACAAGAAGGAUGUAUUAGAUUUGAUCAUAGGAUAUUGUUAUAUUGUUUACUCUAAUAACAUGAGGAUCACCCAUGUA | 10.7 | 7.53 |  | 
GUCAGCUCGUGAGGAUAUACGUCACUGCUUCGGCAGUGAAAUUUCCUCACAUGAGGAUCACCCAUGUAGAAGGCACGAGCUGAU |  |  | 11.5 | 208
AUGAGUAAAGCAGGAUAUCUAUUGUCUCAGUAACAUGAGGAUCACCCAUGUAGAGAAGGGCUAAGUCUUACUCUUCGGAGAUGA |  |  | 12.3 | 13.4
AAAAAGUGAGGAUAUACGAAAAAAAAAAAAAAAAAAGGUGAACAUGAGGAUCACCCAUGUAGAAGGCACAAAAA |  |  | 311 | 243
GCCAUCGCAUGAGGAUAUGCUCCGGUUUCCGGAGCAGAAGGCAUGUCGUUAGACAUGAGGAUCACCCAUGUAGUUAAGAUGGCA | 999 | 41.1 |  | 
UAUAUAUAGUAAGGAUAUGUAUUUAUUUUAGAAACAGAAGGUACUGACAUGAGGAUCACCCAUGUUUUAGUGUGGGCAUGUAGA |  |  | 96.3 | 152
CCUGCGGACAAAGGAUAUUGCGGUGGCCGGCUCAGUAAAUCUAGCCAACAUGAGGAUCACCCAUGUAAGAAGGUUGCCGUUGGU |  |  | 19.1 | 35.1
CUAUUGGUAACAGGAUAUAUGAGUCCUACAUGAGGAUCACCCAUGUAGGUGAUCUAACGAGAUUAGUAGAAGGGUUACCAAUAG | 16.9 | 8.34 |  | 
AUCAGCUCGUCAGGAUAUACGUCACUGCGUCAGCAGUUUGGUAAGAUCACAUGAGGAUCACCCAUGUAGAAGGGACGAGCUGAU |  |  | 15.2 | 249
ACAUGGAAGCAGGAUAUGCUUGUUUAAUUGUUUGCAGAAGGGCUAACAUGAGGAUCACCCAUGUAAGAGGUCUA |  |  | 17 | 29.6
AUCAGCUCGUCAGGAUAUACGUCACUGCGUCGGCAGUGUGGUAAGAUCACAUGAGGAUCACCCAUGUAGAAGGGACGAGCUGAU |  |  | 14.4 | 280
CCAUAACAUGAGGAUCACCCAUGUCGACUAAAUCAAGGAUAUGGGAACGCGCAAGCAAAACCAGAAGGUGAGGUCC | 255 | 236 |  | 
ACGUGUCGUGUAGGAUAUGACACAGGAAACUGGUCAGAAGGACAUGAGGAUCACCCAUGUAGAGUGUUUAAGGAUGACGUAUGC |  |  | 46.9 | 161
ACAGCACGAGGAUAUACAUGAGGAUCACCCAUGUCUGAGGGAAGGCGAACGCCCUUGUGUAGAAGGCGUUGAUC |  |  | 91.4 | 112
AGCUACGUUUCGUAGCAGUGUCAUCGAGAAGGCCUCAUAACAUGAGGAUCACCCAUGUUUGCAUGGGAGGAUAUCGAUGAUACA | 206 | 56.4 |  | 
CUUCAGUCAGGAUAUGUUAAUCUCGCCACUCCACGAGCCGGACAGAAGGGACAUGAGGAUCACCCAUGUUAGAC |  |  | 30 | 22.4
GCUUCGGCUGUGAGGAUAUGGCUUCGGAAAUGAAGUUAGAAGGCACAUGAGGAUCACCCAUGUAAGGUUGAAGU |  |  | 21.7 | 17.8
UGUUGUAUUACAGGAUAUCUAUAAUUUUUAUUUAGAGAAGGGUAUUCACAUGAGGAUCACCCAUGUAUAUACGAGGAAGUUGUG | 43.5 | 45.8 |  | 
